Tests used:
[1] = system: Human immunodeficiency virus 1; assay: Antiviral activity against HIV1 3B infected in human MT4 cells assessed as protection from virus-induced cytopathogenicity by MTT assay; format: functional, organism-based; conditions: Human immunodeficiency virus 1, 3B
Summary of the method: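 HIV-1 IIIB replication in MT4 cells followed by virus-induced cytopathogenic effect. IC50 is the concentration protecting 50% of infected cells against cytopathogenicity. Values are averages of at least two or three separate experiments.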

[2] = Cytotoxicity against human MT4 cells by MTT assay; format: cell-based
Summary of the method: (§1)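 Uninfected CEM-SS, MT4 or PBMC cells exposed to compound, up to 100 μM for most compounds. CC50 is the concentration causing 50% death of uninfected cells. Values are averages of at least two or three separate experiments.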

[3] = Selectivity index, ratio of CC50 for human MT4 cells to IC50 for HIV1 3B infected in human MT4 cells; format: functional
Summary of the method: (§2)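 Selectivity index calculated as CC50/IC50 for each cell system: CEM-SS/HIV-1 LAI, MT4/HIV-1 IIIB, PBMC/HIV-1 Bal.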

[4] = Cytotoxicity against human CEM-SS cells by MTT assay; format: cell-based; summary of the method: as §1
[5] = Selectivity index, ratio of CC50 for human CEM-SS cells to IC50 for HIV1 LAI infected in human CEM-SS cells; format: functional; summary of the method: as §2
[6] = Cytotoxicity against human PBMC by MTT assay; format: cell-based; summary of the method: as §1
[7] = Selectivity index, ratio of CC50 for human PBMC to IC50 for HIV1 BaL infected in human PBMC; format: functional; summary of the method: as §2
[8] = system: Human immunodeficiency virus 1; assay: Antiviral activity against HIV1 BaL infected in human PBMC assessed as inhibition of viral replication by reverse transcriptase activity measurement; conditions: Human immunodeficiency virus 1, BaL
[9] = system: Human immunodeficiency virus 1; assay: Antiviral activity against HIV1 LAI infected in human CEM-SS cells assessed as inhibition of viral replication by reverse transcriptase activity measurement; conditions: Human immunodeficiency virus 1, LAI

| IC50 [8] [µM] | IC50 [9] [µM] | SMILES | IC50 [1] [µM] | CC50 [2] [µM] | Ratio CC50/IC50 [3] | CC50 [4] [µM] | Ratio CC50/IC50 [5] | CC50 [6] [µM] | Ratio CC50/IC50 [7] |
| --- | --- | --- | --- | --- | --- | --- | --- | --- | --- |
| 9.5 | 81 | O=C([O-])Cc1cc2c(O)c(c1)Cc1cc(CC(=O)[O-])cc(c1O)Cc1cc(CC(=O)[O-])cc(c1O)Cc1cc(CC(=O)[O-])cc(c1O)C2.[Na+].[Na+].[Na+].[Na+] | 44 | > 100 | >2.3 | > 100 | >1.2 | 100 | 10.5 |
| 45 | 86 | O=S(=O)([O-])c1cc2c(O)c(c1)Cc1cc(S(=O)(=O)[O-])cc(c1O)Cc1cc(S(=O)(=O)[O-])cc(c1O)Cc1cc(S(=O)(=O)[O-])cc(c1O)C2.[Na+].[Na+].[Na+].[Na+] | 38 | > 100 | >2.6 | > 100 | >1.2 | > 100 | >2 |
| > 37 | 5.3 | Cc1nc(-c2nc(COc3c4cc(CC(=O)[O-])cc3Cc3cc(CC(=O)[O-])cc(c3O)Cc3cc(CC(=O)[O-])cc(c3OCc3nc(-c5nc(C)c(C(=O)[O-])s5)sc3C(=O)[O-])Cc3cc(CC(=O)[O-])cc(c3O)C4)c(C(=O)[O-])s2)sc1C(=O)[O-].[Na+].[Na+].[Na+].[Na+].[Na+].[Na+].[Na+].[Na+] | 14 | > 100 | >7 | > 100 | >26 | 37 | <1 |
| 27.7 | 28 | Cc1csc(-c2nc(COc3c4cc(CC(=O)[O-])cc3Cc3cc(CC(=O)[O-])cc(c3O)Cc3cc(CC(=O)[O-])cc(c3OCc3csc(-c5nc(C)cs5)n3)Cc3cc(CC(=O)[O-])cc(c3O)C4)cs2)n1.[Na+].[Na+].[Na+].[Na+] | 16.5 | > 1000 | >60 | > 1000 | >36 | 230 | 8.3 |
| 0.0077 | 0.0051 | Cc1cn([C@H]2C[C@H](N=[N+]=[N-])[C@@H](CO)O2)c(=O)[nH]c1=O [ZIDOVUDINE] |  | > 100 |  | > 100 |  | 75 |  |

| SMILES | IC50 [8] [µM] | IC50 [9] [µM] | IC50 [1] [µM] | CC50 [2] [µM] | Ratio CC50/IC50 [3] | CC50 [4] [µM] | Ratio CC50/IC50 [5] | CC50 [6] [µM] | Ratio CC50/IC50 [7] |
| --- | --- | --- | --- | --- | --- | --- | --- | --- | --- |
| O=P([O-])(O)Cc1cc2c(O)c(c1)Cc1cc(CP(=O)([O-])O)cc(c1O)Cc1cc(CP(=O)([O-])O)cc(c1O)Cc1cc(CP(=O)([O-])O)cc(c1O)C2.[Na+].[Na+].[Na+].[Na+] | 70 | > 100 | > 100 | > 100 |  | > 100 |  | 78 | >1 |
| Cc1csc(-c2nc(COc3c4cc(CP(=O)([O-])O)cc3Cc3cc(CP(=O)([O-])O)cc(c3O)Cc3cc(CP(=O)([O-])O)cc(c3OCc3csc(-c5nc(C)cs5)n3)Cc3cc(CP(=O)([O-])O)cc(c3O)C4)cs2)n1.[Na+].[Na+].[Na+].[Na+] | 57 | 15 | 14 | > 100 | >7 | > 100 | >6 | 92 | >1.7 |

— ChEMBL document CHEMBL1157689, “Synthesis and anti-HIV evaluation of water-soluble calixarene-based bithiazolyl podands” (Bioorg Med Chem, 2010)
